Measured values as given in ChEMBL document CHEMBL3611988, “Design and synthesis of 4-benzylpiperidine carboxamides as dual serotonin and norepinephrine reuptake inhibitors” (Bioorg Med Chem, 2015).

How the values were obtained:
Format in all cases: cell-based
[1] = target: T1, Sodium-dependent serotonin transporter (Homo sapiens, UniProt P31645); assay: Inhibition of human SERT expressed in HEK293 cells assessed as reduction of serotonin reuptake using [3H]-SERT at 1 uM after 15 mins by liquid scintillation counting relative to venlafaxine HCl
Method in brief: (§1)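 HEK-293 cells stably transfected with hSERT or hNET, grown at 37 °C in 5% CO2, seeded in poly-lysine-coated 24-well plates for 24 h. Washed, then preincubated with test drug in uptake buffer (Tris/HEPES, NaCl, KCl, CaCl2, MgSO4, ascorbic acid, glucose; pH 7.1) at 37 °C for 15–20 min. Radiolabelled substrate added at 20 nM final for about 5 min at 37 °C. Cells washed three times with ice-cold buffer and lysed in 1% SDS.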
Target sequence in this assay (P31645 whole entry, looked up): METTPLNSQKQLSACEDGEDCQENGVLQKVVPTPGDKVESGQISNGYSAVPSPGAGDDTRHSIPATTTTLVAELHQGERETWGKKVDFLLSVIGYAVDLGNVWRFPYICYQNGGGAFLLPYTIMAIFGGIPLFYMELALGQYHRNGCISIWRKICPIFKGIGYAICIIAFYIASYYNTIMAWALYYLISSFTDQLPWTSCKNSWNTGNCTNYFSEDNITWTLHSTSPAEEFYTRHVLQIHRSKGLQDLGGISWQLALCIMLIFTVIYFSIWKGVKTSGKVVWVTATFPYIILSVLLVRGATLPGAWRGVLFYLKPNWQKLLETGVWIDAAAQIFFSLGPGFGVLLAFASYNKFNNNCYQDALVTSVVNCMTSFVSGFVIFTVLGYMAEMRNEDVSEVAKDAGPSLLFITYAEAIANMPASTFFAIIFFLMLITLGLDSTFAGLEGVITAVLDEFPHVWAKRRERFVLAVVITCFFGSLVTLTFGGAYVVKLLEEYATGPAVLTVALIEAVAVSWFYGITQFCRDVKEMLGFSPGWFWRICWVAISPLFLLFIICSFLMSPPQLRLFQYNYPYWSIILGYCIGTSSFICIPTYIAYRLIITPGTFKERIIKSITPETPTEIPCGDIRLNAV

[2] = target: T2, Sodium-dependent noradrenaline transporter (Homo sapiens, UniProt P23975); assay: Inhibition of human NET expressed in HEK293 cells assessed as reduction of […] reuptake using [3H]-NET at 3 uM after 15 mins by liquid scintillation counting relative to venlafaxine HCl; method in brief: as §1
T2 sequence (P23975 whole entry): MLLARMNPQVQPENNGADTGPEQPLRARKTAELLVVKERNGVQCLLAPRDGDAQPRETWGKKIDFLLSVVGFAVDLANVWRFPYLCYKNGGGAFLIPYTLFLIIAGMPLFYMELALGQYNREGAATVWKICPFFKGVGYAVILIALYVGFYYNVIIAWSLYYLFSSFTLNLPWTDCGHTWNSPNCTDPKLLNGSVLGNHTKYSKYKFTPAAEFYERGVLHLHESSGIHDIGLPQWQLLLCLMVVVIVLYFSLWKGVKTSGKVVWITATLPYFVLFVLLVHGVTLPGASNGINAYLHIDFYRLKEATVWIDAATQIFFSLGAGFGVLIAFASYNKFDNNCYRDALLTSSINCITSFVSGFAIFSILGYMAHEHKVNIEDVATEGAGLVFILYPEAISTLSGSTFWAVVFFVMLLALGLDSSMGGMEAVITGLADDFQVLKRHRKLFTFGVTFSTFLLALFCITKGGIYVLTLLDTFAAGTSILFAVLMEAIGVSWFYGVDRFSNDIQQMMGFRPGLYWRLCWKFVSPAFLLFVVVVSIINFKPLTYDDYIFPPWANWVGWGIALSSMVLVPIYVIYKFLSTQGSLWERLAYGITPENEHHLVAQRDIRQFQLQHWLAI

[3] = target: T2, Sodium-dependent noradrenaline transporter; assay: Inhibition of human NET expressed in HEK293 cells assessed as reduction of […] reuptake using [3H]-NET at 1 uM after 15 mins by liquid scintillation counting relative to GBR-12909; method in brief: as §1
[4] = target: T1, Sodium-dependent serotonin transporter; assay: Inhibition of human SERT expressed in HEK293 cells assessed as reduction of serotonin reuptake using [3H]-SERT after 15 mins by liquid scintillation counting
Target sequence in this assay (P31645 whole entry): as the sequence (P31645 whole entry, looked up) above

[5] = target: T2, Sodium-dependent noradrenaline transporter; assay: Inhibition of human NET expressed in HEK293 cells assessed as reduction of […] reuptake using [3H]-NET after 15 mins by liquid scintillation counting; method in brief: as §1

SMILES	Ratio [1]	Ratio [2]	Ratio [3]	IC50 [4]	IC50 [5]
O=C(NCCN1CCC(Cc2ccccc2)CC1)c1cc2ccccc2s1	0.77	1.92			
O=C(NCCCN1CCC(Cc2ccccc2)CC1)C(c1ccccc1)c1ccccc1	0.26	1.19			
O=C(NCCN1CCC(Cc2ccccc2)CC1)c1cccc2ccccc12	0.91		0.1		
COc1ccc2cc(C(=O)NCCN3CCC(Cc4ccccc4)CC3)ccc2c1	0.63	1.97			
O=C(NCCN1CCC(Cc2ccccc2)CC1)c1ccc2ccccc2n1	1.03		0.53	786 nM	275 nM
O=C(NCCCN1CCC(Cc2ccccc2)CC1)c1cc2ccccc2s1	1.1	1.8		449 nM	4750 nM
O=C(NCCN1CCC(Cc2ccccc2)CC1)c1cc(Cl)cc(Cl)c1	0.64		1		
O=C(NCCN1CCC(Cc2ccccc2)CC1)c1ccc(-c2ccccc2)cc1	0.98	1.49		986 nM	472 nM
O=C(NCCCN1CCC(Cc2ccccc2)CC1)c1cc2ccccc2o1	0.84	1.54		500 nM	621 nM
O=C(NCCN1CCC(Cc2ccccc2)CC1)C(c1ccc(Cl)cc1)c1ccc(Cl)cc1	0.4	1.54			
O=C(NCCN1CCC(Cc2ccccc2)CC1)C(c1ccccc1)c1ccccc1	0.29	1.04			
O=C(NCCN1CCC(Cc2ccccc2)CC1)c1cc2ccccc2[nH]1	0.58	1.49			
O=C(NCCN1CCC(Cc2ccccc2)CC1)c1cc2ccccc2o1	0.78	1.09			
O=C(NCCCN1CCC(Cc2ccccc2)CC1)C(c1ccc(Cl)cc1)c1ccc(Cl)cc1	0.19	1.37			
O=C(NCCCN1CCC(Cc2ccccc2)CC1)c1cc(Cl)cc(Cl)c1	0.83		1.12	422 nM	267 nM

More lines, now with the values ahead:

Ratio [1]	Ratio [2]	Ratio [3]	IC50 [4]	IC50 [5]	SMILES
0.6		1.32			O=C(NCCCN1CCC(Cc2ccccc2)CC1)c1cccc2ccccc12
1.11		0.94	1910 nM	885 nM	O=C(NCCCN1CCC(Cc2ccccc2)CC1)c1ccc2cc(Br)ccc2c1
0.95		1.03	108 nM	342 nM	O=C(NCCCN1CCC(Cc2ccccc2)CC1)c1ccc2ccccc2c1
0.8		1.27			O=C(NCCN1CCC(Cc2ccccc2)CC1)c1ccc2ccccc2c1
0.51		0.83			O=C(NCCN1CCC(Cc2ccccc2)CC1)c1ccc2cc(Br)ccc2c1
0.85	0.62				O=C(NCCCN1CCC(Cc2ccccc2)CC1)c1ccc2ccccc2n1
0.84	1.72		546 nM	268 nM	O=C(NCCCN1CCC(Cc2ccccc2)CC1)c1cc2ccccc2[nH]1
0.98		1	323 nM	238 nM	COc1ccc2cc(C(=O)NCCCN3CCC(Cc4ccccc4)CC3)ccc2c1
1.01	1.59		56 nM	153 nM	O=C(NCCCN1CCC(Cc2ccccc2)CC1)c1ccc(-c2ccccc2)cc1
